Results as given in ChEMBL document CHEMBL1142300, “4-Aminopyrimidine tetrahydronaphthols: a series of novel vanilloid receptor-1 antagonists with improved solubility properties” (Bioorg Med Chem Lett, 2008).
Values after ≈ are worked out from the molar mass of the structure shown.

Assays:
[1] = biological target: Transient receptor potential cation channel subfamily V member 1 (Homo sapiens, UniProt Q8NER1); assay: Antagonist activity at human TRPV1 expressed in CHO cells assessed as inhibition of capsaicin-induced calcium mobilization; type: functional, cell-based
Sequence of Transient receptor potential cation channel subfamily V member 1 (Homo sapiens, UniProt Q8NER1) (Q8NER1 whole entry): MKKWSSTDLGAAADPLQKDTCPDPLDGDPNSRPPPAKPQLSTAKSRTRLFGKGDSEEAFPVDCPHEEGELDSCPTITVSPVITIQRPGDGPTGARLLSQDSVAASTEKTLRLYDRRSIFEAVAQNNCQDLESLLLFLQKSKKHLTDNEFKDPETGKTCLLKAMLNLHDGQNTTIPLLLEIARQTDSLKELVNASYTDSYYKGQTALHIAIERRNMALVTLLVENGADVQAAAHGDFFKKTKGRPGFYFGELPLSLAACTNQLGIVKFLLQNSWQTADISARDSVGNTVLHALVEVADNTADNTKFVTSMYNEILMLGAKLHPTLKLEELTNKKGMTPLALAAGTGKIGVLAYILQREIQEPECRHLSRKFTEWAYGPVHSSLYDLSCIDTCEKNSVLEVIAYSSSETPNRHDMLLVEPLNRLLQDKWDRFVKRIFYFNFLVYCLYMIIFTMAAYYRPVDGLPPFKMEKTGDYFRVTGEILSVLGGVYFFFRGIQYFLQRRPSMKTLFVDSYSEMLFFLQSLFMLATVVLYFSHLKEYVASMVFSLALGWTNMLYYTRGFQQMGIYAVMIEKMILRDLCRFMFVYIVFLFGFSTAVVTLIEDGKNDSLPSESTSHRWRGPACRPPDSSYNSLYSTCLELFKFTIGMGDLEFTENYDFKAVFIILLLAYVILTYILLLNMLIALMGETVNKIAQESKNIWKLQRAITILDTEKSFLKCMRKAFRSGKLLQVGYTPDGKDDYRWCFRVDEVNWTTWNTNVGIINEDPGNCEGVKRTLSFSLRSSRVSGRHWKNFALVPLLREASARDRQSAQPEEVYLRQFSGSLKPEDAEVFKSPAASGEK
In short: (§1)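 Inhibition of capsaicin-evoked 45Ca2+ uptake into CHO cells stably expressing human or rat TRPV1; IC50 taken as mean of at least three measurements ± SEM. Compounds were also run separately for agonist activity.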

[2] = biological target: Transient receptor potential cation channel subfamily V member 1 (Rattus norvegicus, UniProt O35433); assay: Antagonist activity at rat TRPV1 expressed in CHO cells assessed as inhibition of capsaicin-induced calcium mobilization; type: functional, cell-based; in short: as §1
Sequence of Transient receptor potential cation channel subfamily V member 1 (Rattus norvegicus, UniProt O35433) (O35433 whole entry): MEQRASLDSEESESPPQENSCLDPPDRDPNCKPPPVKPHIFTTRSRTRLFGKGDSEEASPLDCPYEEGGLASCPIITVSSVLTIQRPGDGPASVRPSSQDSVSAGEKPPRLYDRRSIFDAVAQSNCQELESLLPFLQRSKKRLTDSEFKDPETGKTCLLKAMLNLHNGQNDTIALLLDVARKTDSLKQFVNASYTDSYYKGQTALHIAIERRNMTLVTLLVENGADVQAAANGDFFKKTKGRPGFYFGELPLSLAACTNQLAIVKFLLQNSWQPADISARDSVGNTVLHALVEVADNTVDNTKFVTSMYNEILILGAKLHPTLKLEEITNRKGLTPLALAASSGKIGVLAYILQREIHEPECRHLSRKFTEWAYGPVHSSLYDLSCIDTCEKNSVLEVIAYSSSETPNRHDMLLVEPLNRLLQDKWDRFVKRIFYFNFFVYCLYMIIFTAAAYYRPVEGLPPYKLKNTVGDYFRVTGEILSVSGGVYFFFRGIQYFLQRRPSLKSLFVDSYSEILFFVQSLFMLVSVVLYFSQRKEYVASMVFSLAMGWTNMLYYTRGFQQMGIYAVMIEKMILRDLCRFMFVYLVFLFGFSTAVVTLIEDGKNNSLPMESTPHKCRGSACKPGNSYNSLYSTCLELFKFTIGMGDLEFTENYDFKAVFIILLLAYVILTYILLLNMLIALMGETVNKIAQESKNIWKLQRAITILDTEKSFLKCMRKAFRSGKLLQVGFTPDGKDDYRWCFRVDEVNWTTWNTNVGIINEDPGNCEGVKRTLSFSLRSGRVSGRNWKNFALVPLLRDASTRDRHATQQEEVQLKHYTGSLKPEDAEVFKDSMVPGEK

[3] = Bioavailability in rat at 5 mg/kg, po; type: ADME, organism-based; conditions: in vivo
[4] = AUC in rat at 5 mg/kg, po; type: ADME, organism-based; parameters: dose 5 mg/kg, route oral; conditions: plasma
[5] = Clearance in iv dosed rat; type: ADME, organism-based; conditions: in vivo
[6] = Solubility in simulated intestinal fluid at pH 6.8; type: physicochemical
In short: (§2)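 Thermodynamic solubility determined on a high-throughput automated platform in three aqueous media: 0.01 N HCl, phosphate-buffered saline pH 7.4, and simulated intestinal fluid pH 6.8.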

[7] = (§3) Half life in iv dosed rat; type: ADME, organism-based; conditions: in vivo
[8] = Solubility in phosphate buffered saline at pH 7.4; type: physicochemical; in short: as §2
[9] = Solubility in aqueous 0.01 N HCL; type: physicochemical; in short: as §2
[10] = test system: Rattus norvegicus; assay: as §3; type: ADME, organism-based; conditions: in vivo
[11] = AUC in rat at 3 mg/kg, po; type: ADME, organism-based; parameters: dose 3 mg/kg, route oral; conditions: plasma
[12] = simulated intestinal fluid, read-out: Solubility
[13] = aqueous 0.01 N HCl, read-out: Solubility

SMILES | IC50 [1] [nM] | IC50 [2] [nM] | Solubility ([8]; buffer) [µg/mL] | Solubility ([9]; buffer) [mg/mL] | further results
CSc1cccc(NC(=O)Nc2cccc3ccc(O)cc23)c1 | 13 | 35 |  |  | 
OC1CCc2c(Cl)ccc(Nc3cc(-c4ccc(C(F)(F)F)cc4)ncn3)c2C1 (centres undefined) |  |  |  |  | bioavailability [3]: 34%; AUC [4]: 3400 ng·h/mL
OC1CCc2c(Br)ccc(Nc3cc(-c4ccc(C(F)(F)F)cc4)ncn3)c2C1 (centres undefined) | 2.1 | 9.6 |  |  | clearance [5]: 6.5 mL/min/kg; Solubility [6, 12]: 73 µg/mL (≈ 157 µM); bioavailability [3]: 60%; half-life [7]: 330 min; Solubility ([8]; phosphate buffered saline, read-out: Solubility): 7.7 µg/mL (≈ 16.6 µM); Solubility [9, 13]: 0.0072 mg/mL (≈ 15.5 µM); AUC [4]: 7600 ng·h/mL
OC1CCc2cccc(Nc3cc(-c4ccc(C(F)(F)F)cc4)ncn3)c2C1 (single isomer, unassigned; (+)) | 0.58 | 5.7 | 5.6 (≈ 14.5 µM) | 0.18 (≈ 467 µM) | Solubility ([6]; simulated gi fluid): 60 µg/mL (≈ 156 µM); t1/2 [10]: 1.2 h
OC1CCc2cccc(Nc3cc(-c4ccc(C(F)(F)F)cc4)ncn3)c2C1 (single isomer, unassigned; (-)) | 0.62 | 5.5 | 9.1 (≈ 23.6 µM) |  | clearance [5]: 96.7 mL/min/kg; Solubility [6, 12]: 85 µg/mL (≈ 221 µM); half-life [7]: 54 min; Solubility [9, 13]: 0.16 mg/mL (≈ 415 µM)
OC1CCc2cccc(Nc3cc(-c4ccc(C(F)(F)F)cc4)ncn3)c2C1 (stereo in doubt; 4) | 0.65 | 3.1 | 23 (≈ 59.7 µM) | 0.19 (≈ 493 µM) | 
CC(=O)Nc1nc2c(Oc3cc(-c4ccc(C(F)(F)F)cc4)ncn3)cccc2s1 [AMG-517] |  |  | < 0.1 | < 0.0001 | AUC [11]: 5300 ng·h/mL; Solubility ([6]; simulated gi fluid): 0.66 µg/mL (≈ 1.53 µM)
